The source of these data is ChEMBL document CHEMBL1772956, “Synthesis and binding affinity of novel mono- and bivalent morphinan ligands for κ, μ, and δ opioid receptors” (Bioorg Med Chem, 2011).

For test [1], the target named is T1, Kappa-type opioid receptor (Homo sapiens, UniProt P41145). Nature of the test: Agonist activity at human kappa-opioid receptor expressed in CHO cells assessed as stimulation of [35S]GTPgammaS binding after 60 mins by scintillation counting relative to control. It is filed as functional, cell-based. In a few lines: (§1)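 Membranes from CHO cells stably expressing human κ or μ opioid receptor were incubated with 12 compound concentrations in 50 mM Tris-HCl pH 7.4 with 3 μM GDP, 3 mM MgCl2, 0.2 mM EGTA and 100 mM NaCl. [35S]GTPγS was 0.08 nM final, 60 min at 30°C, and 10 μM GTPγS gave nonspecific binding. Samples were filtered and counted. EC50 and Emax (% stimulation over basal) came from three experiments in triplicate.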
In general terms: GTPγS resists hydrolysis and so accumulates on activated G proteins.

In test [2] the target is T2, Mu-type opioid receptor (Homo sapiens, UniProt P35372). Kind of test: biochemical. It is filed as cell-based, CHO.
The target in test [3] is Delta-type opioid receptor (Homo sapiens, UniProt P41143). Nature of the test: Displacement of [3H]naltrindole from human delta-opioid receptor expressed in CHO cells after 3 hrs by scintillation counting. In kind it is cell-based. On the technique in general: Loss of bound radioactivity is the signal in a displacement assay; it reports binding, not function.
The target in test [4] is T1, Kappa-type opioid receptor. Nature of the test: Agonist activity at human kappa-opioid receptor expressed in CHO cells assessed as stimulation of [35S]GTPgammaS binding after 60 mins by scintillation counting. In kind it is functional, cell-based. In outline: as §1
The target of test [5] is T2, Mu-type opioid receptor. Nature of the test: Antagonist activity at human mu-opioid receptor expressed in CHO cells assessed as inhibition of DAMGO-induced [35S]GTPgammaS binding after 60 mins by scintillation counting relative to control. It is filed as functional, cell-based. In outline:
(§2)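 Human μ receptor CHO membranes were incubated with 200 nM DAMGO to drive [35S]GTPγS (0.08 nM) binding, with 12 compound concentrations up to 10 μM, in Tris pH 7.4/GDP/MgCl2/EGTA/NaCl buffer, 60 min at 30°C. Nonspecific binding was with 10 μM GTPγS. Samples were filtered and counted.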

Test [6] is filed under the species Homo sapiens. Kind of test: Selectivity ratio of Ki for human kappa opioid receptor over Ki for human mu opioid receptor.
Test [7] concerns the target T2, Mu-type opioid receptor. Kind of test: Antagonist activity at human mu-opioid receptor expressed in CHO cells assessed as inhibition of DAMGO-induced [35S]GTPgammaS binding after 60 mins by scintillation counting. In kind it is functional, cell-based. In outline: as §2
For test [8], the target named is T1, Kappa-type opioid receptor. Nature of the test: Antagonist activity at human kappa-opioid receptor expressed in CHO cells assessed as inhibition of U69593-induced [35S]GTPgammaS binding after 60 mins by scintillation counting. In kind it is functional, cell-based.
Test [9] deals with T2, Mu-type opioid receptor. Kind of test: Agonist activity at human mu-opioid receptor expressed in CHO cells assessed as stimulation of [35S]GTPgammaS binding after 60 mins by scintillation counting relative to control. It is filed as functional, cell-based. In outline: as §1
Test [10] concerns the target T2, Mu-type opioid receptor. Nature of the test: Agonist activity at human mu-opioid receptor expressed in CHO cells assessed as stimulation of [35S]GTPgammaS binding after 60 mins by scintillation counting. In kind it is functional, cell-based. In outline:
as §1

The target in test [11] is T1, Kappa-type opioid receptor. Nature of the test: Antagonist activity at human kappa-opioid receptor expressed in CHO cells assessed as inhibition of U69593-induced [35S]GTPgammaS binding after 60 mins by scintillation counting relative to control. It is filed as functional, cell-based.
The species named for test [12] is Homo sapiens. Nature of the test: Selectivity ratio of Ki for human kappa opioid receptor over Ki for human delta opioid receptor.
Test [13] concerns the target T1, Kappa-type opioid receptor. Nature of the test: biochemical. It is filed as cell-based, CHO.
The target in test [14] is T2, Mu-type opioid receptor. Kind of test: Antagonist activity at human mu-opioid receptor expressed in CHO cells assessed as inhibition of DAMGO-induced [35S]GTPgammaS binding at 10 uM after 60 mins by scintillation counting relative to control. It is filed as functional, cell-based. In outline: as §2
The target in test [15] is T2, Mu-type opioid receptor. Nature of the test: Antagonist activity at human mu-opioid receptor expressed in CHO cells assessed as inhibition of DAMGO-induced [35S]GTPgammaS binding at 10 uM after 60 mins by scintillation counting. In kind it is functional, cell-based. In outline: as §2

Calls of active or inactive are those of the source. The calls are words filed in the database; no cut-off is given here.

Sequence of Delta-type opioid receptor (P41143 whole entry): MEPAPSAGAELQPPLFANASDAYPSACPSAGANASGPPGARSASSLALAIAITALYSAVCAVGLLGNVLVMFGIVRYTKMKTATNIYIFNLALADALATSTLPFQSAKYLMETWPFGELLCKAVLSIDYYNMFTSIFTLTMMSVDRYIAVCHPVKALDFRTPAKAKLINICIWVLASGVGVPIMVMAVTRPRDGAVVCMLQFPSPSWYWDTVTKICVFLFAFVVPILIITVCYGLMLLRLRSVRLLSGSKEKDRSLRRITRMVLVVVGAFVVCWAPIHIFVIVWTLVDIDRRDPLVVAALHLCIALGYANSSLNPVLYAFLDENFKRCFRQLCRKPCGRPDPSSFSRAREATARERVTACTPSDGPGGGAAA
T1 sequence (P41145 whole entry): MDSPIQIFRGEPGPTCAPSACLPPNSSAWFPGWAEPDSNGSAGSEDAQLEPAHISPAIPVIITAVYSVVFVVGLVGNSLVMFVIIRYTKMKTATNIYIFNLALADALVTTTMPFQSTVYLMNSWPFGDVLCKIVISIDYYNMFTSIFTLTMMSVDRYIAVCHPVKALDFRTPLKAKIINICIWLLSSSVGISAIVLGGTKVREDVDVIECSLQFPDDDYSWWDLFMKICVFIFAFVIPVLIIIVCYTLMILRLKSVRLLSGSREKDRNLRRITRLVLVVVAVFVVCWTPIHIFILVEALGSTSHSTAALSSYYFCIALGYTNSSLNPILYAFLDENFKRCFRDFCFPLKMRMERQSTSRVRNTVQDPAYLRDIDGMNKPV
T2 sequence (P35372 whole entry): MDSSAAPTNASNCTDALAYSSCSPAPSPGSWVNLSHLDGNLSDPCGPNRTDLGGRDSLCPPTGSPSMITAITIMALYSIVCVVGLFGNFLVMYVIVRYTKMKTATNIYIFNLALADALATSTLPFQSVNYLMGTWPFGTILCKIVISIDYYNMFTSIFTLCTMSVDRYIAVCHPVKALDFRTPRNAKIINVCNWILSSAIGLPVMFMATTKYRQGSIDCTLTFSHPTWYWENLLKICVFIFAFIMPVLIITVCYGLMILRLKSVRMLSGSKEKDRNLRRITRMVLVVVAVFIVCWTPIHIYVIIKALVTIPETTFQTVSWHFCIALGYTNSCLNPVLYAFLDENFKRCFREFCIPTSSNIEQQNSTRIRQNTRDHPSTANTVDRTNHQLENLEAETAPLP

As for `CO[C@@]12CCCC[C@@]13CCN(CC1CCC1)[C@@H]2Cc1ccc(OC(=O)CCCCCCCCC(=O)OCc2ccccc2)cc13`, the Emax in test [1] worked out at 90%; on Mu-type opioid receptor [9], 54%. Moreover, the Ki on Mu-type opioid receptor [2] turned out to be 0.15 nM; in test [3], 14 nM; in test [13], 0.23 nM. In addition, the EC50 in [4] was determined as 2.1 nM; at Mu-type opioid receptor [10] it was 1.7 nM. The Imax was determined as 28% on Mu-type opioid receptor [5] and 30% in [11]. Besides, the figures for the Ratio Ki in the test listed under Homo sapiens [6] and in the test filed under Homo sapiens [12] were 1 and 93, respectively. The concentration for half-maximal inhibition (IC50) came to 7.6 nM on Mu-type opioid receptor [7] and 6.4 nM in [8] (read-out: IC50).

For `CO[C@@]12CCCC[C@@]13CCN(CC1CCC1)[C@@H]2Cc1ccc(O)cc13`, the Emax in [1] came out at 90%; at Mu-type opioid receptor [9] it was 50%. Also, the Ki at Mu-type opioid receptor [2] was 0.14 nM; in test [3], 8.1 nM; in test [13] it was 0.2 nM. Besides, the EC50 stood at 2.8 nM in test [4] and 3.6 nM on Mu-type opioid receptor [10]. The Imax at Mu-type opioid receptor [5] stood at 50%; in [11], 37%. In addition, the Ratio Ki in the test listed under Homo sapiens [6] turned out to be 1; in the test filed under Homo sapiens [12], 58. The results for the IC50 (on Mu-type opioid receptor [7]; in test [8] (read-out: IC50)) were 9.3 nM and 22 nM, respectively.

With `O=C(/C=C/C(=O)Oc1ccc2c(c1)[C@@]13CCCC[C@H]1[C@@H](C2)N(CC1CCC1)CC3)Oc1ccc2c(c1)[C@@]13CCCC[C@H]1[C@@H](C2)N(CC1CCC1)CC3`, the Ratio Ki amounted to 3 in the test listed under Homo sapiens [6] and 120 in the test listed under Homo sapiens [12].

Consider `O=C(CCCCCCCCC(=O)Nc1nc2cc3c(cc2s1)C[C@@H]1[C@@H]2CCCC[C@]32CCN1CC1CC1)Nc1nc2cc3c(cc2s1)C[C@@H]1[C@@H]2CCCC[C@]32CCN1CC1CC1`, for which the Emax in [1] stood at 130%; at Mu-type opioid receptor [9] it was 25%. In addition, the Ki at Mu-type opioid receptor [2] worked out at 8.8 nM; in test [3], 170 nM; in [13], 0.37 nM. For the same compound, the inhibition on Mu-type opioid receptor [14] amounted to 74%. Further, the EC50 in [4] was 5.5 nM; at Mu-type opioid receptor [10] it was 130 nM. In addition, the results for the Ratio Ki in the test listed under Homo sapiens [6] and in the test listed under Homo sapiens [12] were 24 and 460, respectively. In addition, the IC50 result in [8] (cho) is on record as “Not Active”. The Imax result in test [11] is “inactive”. Besides, the inhibition entry at Mu-type opioid receptor [15] was “inactive”.

Turning to `c1c2c(cc3sc(NCCCCCCCCCCNc4nc5cc6c(cc5s4)C[C@@H]4[C@@H]5CCCC[C@]65CCN4CC4CC4)nc13)C[C@@H]1[C@@H]3CCCC[C@]23CCN1CC1CC1`, the maximum response (Emax) in test [1] was determined as 130%; at Mu-type opioid receptor [9] it was 38%. For the same compound, the Ki on Mu-type opioid receptor [2] came to 2.5 nM; in [3] it was 39 nM; in [13], 0.27 nM. Further, the EC50 amounted to 7.3 nM in test [4] and 22 nM on Mu-type opioid receptor [10]. For the same compound, the Imax at Mu-type opioid receptor [5] was 71%. In addition, the Ratio Ki in the test filed under Homo sapiens [6] is 9; in the test listed under Homo sapiens [12], 140. Moreover, the IC50 at Mu-type opioid receptor [7] is 390 nM; in test [8] (cho), “Not Active”. Moreover, the Imax entry in test [11] was “inactive”.

Regarding `Nc1nc2cc3c(cc2s1)C[C@@H]1[C@@H]2CCCC[C@]32CCN1CC1CC1`, the figures for the Ratio Ki in the test listed under Homo sapiens [6] and in the test filed under Homo sapiens [12] were 31 and 592, respectively.

With `O=C(CCCCCCCCC(=O)Oc1ccc2c(c1)[C@@]13CCCC[C@@]1(O)[C@@H](C2)N(CC1CCC1)CC3)Oc1ccc2c(c1)[C@@]13CCCC[C@H]1[C@@H](C2)N(CC1CCC1)CC3`, the Emax in [1] is 100%; at Mu-type opioid receptor [9], 46%. In addition, the Ki was determined as 0.089 nM at Mu-type opioid receptor [2], 8 nM in test [3] and 0.073 nM in [13]. Moreover, the EC50 amounted to 0.84 nM in test [4] and 1.2 nM at Mu-type opioid receptor [10]. Moreover, the Imax on Mu-type opioid receptor [5] is 50%; in test [11] it was 23%. For the same compound, the results for the Ratio Ki in the test filed under Homo sapiens [6] and in the test filed under Homo sapiens [12] were 1 and 110, respectively. Also, the figures for the IC50 (on Mu-type opioid receptor [7]; in [8] (read-out: IC50)) were 3.4 nM and 3.7 nM, respectively.

As for `C=CCN1CC[C@]23c4c5ccc(OC(=O)CCCCCCCCC(=O)Oc6ccc7c(c6)[C@@]68CCCC[C@@]6(OC)[C@@H](C7)N(CC6CCC6)CC8)c4O[C@H]2C(=O)CC[C@@]3(O)[C@H]1C5`, the figures for the Emax (in test [1]; at Mu-type opioid receptor [9]) were 80% and 62%, respectively. In addition, the Ki at Mu-type opioid receptor [2] stood at 0.55 nM; in test [3], 39 nM; in [13] it was 0.14 nM. The figures for the EC50 (in [4]; at Mu-type opioid receptor [10]) were 18 nM and 10 nM, respectively. The results for the Imax (on Mu-type opioid receptor [5]; in [11]) were 45% and 33%, respectively. Moreover, the Ratio Ki in the test listed under Homo sapiens [6] was 4; in the test listed under Homo sapiens [12], 280. For the same compound, the IC50 was found to be 19 nM at Mu-type opioid receptor [7] and 7.7 nM in [8] (read-out: IC50).

For the compound `CO[C@@]12CCCC[C@@]13CCN(CC1CCC1)[C@@H]2Cc1ccc(OC(=O)CCCCCCCCC(=O)Oc2ccc4c(c2)[C@@]25CCCC[C@@]2(OC)[C@@H](C4)N(CC2CCC2)CC5)cc13`, the Emax in test [1] turned out to be 83%; on Mu-type opioid receptor [9] it was 42%. For the same compound, the Ki on Mu-type opioid receptor [2] was found to be 0.26 nM; in test [3] it was 13 nM; in test [13], 0.37 nM. Also, the EC50 in test [4] stood at 2.4 nM; on Mu-type opioid receptor [10], 1.8 nM. The Imax at Mu-type opioid receptor [5] was 44%; in test [11], 43%. Further, the Ratio Ki in the test filed under Homo sapiens [6] is 1; in the test listed under Homo sapiens [12], 50. The IC50 at Mu-type opioid receptor [7] is 260 nM; in test [8] (read-out: IC50), 17 nM.

For the compound `O=C(CCCCCCCCC(=O)Oc1ccc2c(c1)[C@@]13CCCC[C@H]1[C@@H](C2)N(CC1CCC1)CC3)Oc1ccc2c(c1)[C@@]13CCCC[C@H]1[C@@H](C2)N(CC1CCC1)CC3`, the Ratio Ki in the test filed under Homo sapiens [6] came out at 2; in the test listed under Homo sapiens [12], 90.

As for `C=CCN1CC[C@]23c4c5ccc(OC(=O)CCCCCCCCC(=O)Oc6ccc7c(c6)[C@@]68CCCC[C@@]6(O)[C@@H](C7)N(CC6CCC6)CC8)c4O[C@H]2C(=O)CC[C@@]3(O)[C@H]1C5`, the Emax in test [1] worked out at 74%; at Mu-type opioid receptor [9] it was 19%. Also, the Ki at Mu-type opioid receptor [2] turned out to be 0.82 nM; in [3], 35 nM; in [13], 0.28 nM. For the same compound, the EC50 was 12 nM in [4] and 2 nM at Mu-type opioid receptor [10]. Moreover, the Imax was 73% at Mu-type opioid receptor [5] and 35% in [11]. For the same compound, the results for the Ratio Ki in the test filed under Homo sapiens [6] and in the test filed under Homo sapiens [12] were 3 and 130, respectively. The IC50 at Mu-type opioid receptor [7] worked out at 34 nM; in test [8] (read-out: IC50), 49 nM.

Usually Emax stands for the size of the effect at its maximum, as opposed to the concentration needed. In general, Ki refers to a dissociation constant, usually derived from enzyme kinetics or from competition with a known ligand. Low values mean higher affinity, high ones lower affinity. In general, EC50 refers to the concentration at which the effect is half-maximal. The IC50 is the concentration that inhibits the measured activity by half. Broadly, the inhibition is the change of the read-out against control, counted positive when it falls.
